Active and inactive are the calls of the source. No cut-off for these calls is given here.

Test [1] is described as follows: Inhibition of trypsin at 50 uM preincubated for 5 mins before addition of increasing concentration of substrate Z-FR-AMC.
Another test addresses T1, Papain (Carica papaya, UniProt P00784).
T1 sequence (P00784 whole entry): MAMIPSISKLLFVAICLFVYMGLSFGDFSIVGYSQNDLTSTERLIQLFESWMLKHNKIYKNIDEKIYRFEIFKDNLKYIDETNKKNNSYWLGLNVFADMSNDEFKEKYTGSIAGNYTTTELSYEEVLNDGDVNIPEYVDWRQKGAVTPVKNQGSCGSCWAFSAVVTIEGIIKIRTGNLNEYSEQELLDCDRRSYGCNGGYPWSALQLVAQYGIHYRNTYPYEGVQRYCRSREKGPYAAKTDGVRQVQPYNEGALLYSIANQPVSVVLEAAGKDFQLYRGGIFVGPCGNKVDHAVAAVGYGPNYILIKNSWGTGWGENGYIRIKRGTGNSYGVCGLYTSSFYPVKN
The test can be described thus: Inhibition of Carica papaya papain by spectrofluorimetry. Summed up:
(§1)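 Enzyme (papain and CatB DTT 10 mM-activated; trypsin not) incubated 5 min at 25 °C with DMSO-dissolved inhibitor, five concentrations; Z-FR-AMC started reaction, AMC ex 380/em 460 nm. Papain: phosphate 50 mM pH 6.8, EDTA 1.0 mM, 7.8 nM. CatB: Tris–HCl 50 mM pH 7.5, EDTA 5 mM, 1.0 nM. Trypsin: Tris–HCl pH 7.5, CaCl2 10 mM, 56.1 nM. IC50 from time-course dose–response; triplicate.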

The target in test [2] is T2, Papain (Carica papaya) (UniProt P00784).
T2 sequence (whole entry): T1 sequence (P00784 whole entry)
In words: Inhibition of Carica papaya papain at 50 uM preincubated for 5 mins before addition of increasing concentration of substrate Z-FR-AMC.

The nature of test [3]: Inhibition of trypsin by spectrofluorimetry.
In another test the target is Cathepsin B (Homo sapiens, UniProt P07858). The test can be described thus: Inhibition of cathepsin B by spectrofluorimetry. Summed up: as §1
Test [4] addresses T2, Papain (Carica papaya). The test can be described thus: Inhibition of Carica papaya papain at 50 uM preincubated before DTT addition by fluorescence measurement.
In test [5] the target is T2, Papain (Carica papaya). Particulars: 0.2 uM.
Test [6] concerns the target T2, Papain (Carica papaya). Particulars: 0.5 uM.
A short description of test [7]: Inhibition of trypsin assessed as residual enzyme activity at 10 uM after 30 mins.
Test [8] deals with T2, Papain (Carica papaya). The test can be described thus: Inhibition of Carica papaya papain assessed as residual enzyme activity at 9 uM after 30 mins.
In another test the target is T3, Cathepsin G (Homo sapiens, UniProt P08311).
T3 sequence (P08311 whole entry): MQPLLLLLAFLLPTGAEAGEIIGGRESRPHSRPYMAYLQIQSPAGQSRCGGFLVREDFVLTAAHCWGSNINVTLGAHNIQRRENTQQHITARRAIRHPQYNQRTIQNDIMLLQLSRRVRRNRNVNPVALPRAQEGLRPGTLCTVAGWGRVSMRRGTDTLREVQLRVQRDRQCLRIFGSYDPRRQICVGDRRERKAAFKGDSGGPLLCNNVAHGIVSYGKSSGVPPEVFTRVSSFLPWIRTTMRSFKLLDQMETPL
The test can be described thus: Inhibition of cathepsin G by spectrofluorimetry.

In general, IC50 refers to the concentration that inhibits the measured activity by half. `O=C(c1ccccc1O)c1ccc(O)cc1O`: the inhibition entry (in test [1]; at Papain (Carica papaya) [2]; on Papain (Carica papaya) [4]) was “inactive” in each case. For the same molecule, the IC50 at Papain turned out to be 693 µM; in test [3], 301 µM; against Cathepsin B, 198 µM.
`O=C(c1ccccc1)c1ccccc1` [BENZOPHENONE]: the inhibition result (in test [1]; on Papain (Carica papaya) [2]; on Papain (Carica papaya) [4]) was “inactive” each time. The figures for the IC50 (at Papain; in test [3]; at Cathepsin B) were 3460 µM, 3470 µM and 289 µM, respectively.
Take `CC(C)C[C@H](NC(=O)[C@H]1O[C@@H]1C(=O)O)C(=O)NCCCCN=C(N)N` [E-64]: the inhibition result on Papain (Carica papaya) [5] and at Papain (Carica papaya) [6] was “Active” each time. At Papain, inhibition was half-maximal at 0.047 µM (IC50).
For the molecule `CC(C)=CC[C@H]1C[C@@]2(CC=C(C)C)C(=O)C(C(=O)c3ccccc3)=C(O)[C@H](C2=O)C1(C)C` [GARCINIAPHENONE], the inhibition entry (in test [1]; at Papain (Carica papaya) [2]; on Papain (Carica papaya) [4]) was “inactive” throughout. Moreover, the IC50 against Papain is 131 µM; in test [3] it was 104 µM; at Cathepsin B, 103 µM. Also, the inhibition entry (in test [7]; on Papain (Carica papaya) [8]) was “Active” throughout.
With `CC(C)=CCC[C@]1(C)[C@@H](CC=C(C)C)C[C@]2(CC=C(C)C)C(=O)[C@@]1(CC=C(C)C)C(=O)C(C(=O)c1ccc(O)c(O)c1)=C2O` [GUTTIFERONE A], the IC50 is 1.9 µM on Papain, 2.7 µM at Cathepsin G and 2.1 µM at Cathepsin B. For the same molecule, the inhibition entry at Papain (Carica papaya) [2], on Papain (Carica papaya) [4] and at Papain (Carica papaya) [8] was “Active” in each case.
As for `CC(=O)N[C@@H](CC(C)C)C(=O)N[C@@H](CC(C)C)C(=O)N[C@H](C=O)CCCNC(=N)N` [LEUPEPTIN], the IC50 at Cathepsin B was 0.047 µM.

Values taken from ChEMBL document CHEMBL1138580, “Natural polyprenylated benzophenones inhibiting cysteine and serine proteases” (Eur J Med Chem, 2009).
